Results on 4 compounds are retold here after ChEMBL document CHEMBL5634203, “A Tiny Pocket Packs a Punch: Leveraging Pyridones for the Discovery of CNS-Penetrant Aza-indazole IRAK4 Inhibitors” (ACS Med Chem Lett, 2024).

Converted amounts (≈) assume the structure as drawn. A value given as a limit tells only on which side of the number the result lay.

Data set [1] can be described thus: Lipophilicity, log D of the compound at pH 7.4. Format: physicochemical. To be noted: buffer.
A short description of data set [2]: Kinetic solubility of compound in DMSO at pH 6.8 incubated for 24 hrs. The data set is classed as physicochemical. The note with it: read-out: Kinetic_solubility. A digest of the protocol: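 Kinetic solubility assay at pH 6.8. Arithmetic mean of at least two experiments.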
The nature of data set [3]: Intrinsic clearance in human liver microsomes. Format: ADME, Microsome. To be noted: read-out: CLH. Summed up: (§1)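 Intrinsic clearance measured in human liver microsomes and in human hepatocytes and reported as scaled values. Arithmetic mean of at least two experiments.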
Data set [4] in a line: Intrinsic clearance in human hepatocytes. Format: ADME, cell-based, Hepatocyte. A digest of the protocol: as §1
The nature of data set [5]: Plasma protein binding in rat assessed as unbound fraction. The data set is classed as ADME, cell-free.
Data set [6] can be described thus: Plasma protein binding in human assessed as unbound fraction. Format: ADME, cell-free.
A short description of data set [7]: Unbound brain-to-plasma concentration ratio in Sprague-Dawley rat brain at 1 mg/kg, iv by LC-MS/MS analysis. The data set is classed as ADME, organism-based. To be noted: read-out: K(p,uu,brain). A digest of the protocol:
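Male Sprague Dawley rats dosed by infusion as a cassette. Total drug measured in brain (Cb) and plasma (Cp). Kpu,u calculated as (Cb×Fub)/(Cp×Fup), using the unbound fractions in brain and in plasma.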

Data set [8] is described as follows: Clearance in Sprague-Dawley rat measured for 4 hrs by LC-MS/MS analysis. The data set is classed as ADME. To be noted: in vivo. A digest of the protocol:
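Male Sprague Dawley rats dosed by infusion. Clearance measured during the cassette Kpu,u procedure.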

Data set [9] relates to Mus musculus. In words: Anti-inflammatory activity in po dosed C57BL/6 mouse assessed reduction in LPS-induced IL-1beta level in plasma preincubated with compound for 60 mins followed by LPS-induction and measured after 90 mins by ELISA analysis. The data set is classed as functional, organism-based. To be noted: dose 10-100 mg/kg, time 150.0 min. A digest of the protocol: (§2)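 Mice dosed orally with vehicle (0 mpk) or 10, 30 or 100 mpk, 60 min before intraperitoneal LPS. Cytokine levels and free drug concentration in plasma and brain taken 90 min after LPS. Each dose group compared by one-way ANOVA with the vehicle group given i.p. LPS.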

Data set [10] relates to Mus musculus. In words: Anti-inflammatory activity in po dosed C57BL/6 mouse assessed reduction in LPS-induced TNFalpha level in plasma preincubated with compound for 60 mins followed by LPS-induction and measured after 90 mins by ELISA analysis. Format: functional, organism-based. To be noted: dose 10-100 mg/kg, time 150.0 min. Summed up: as §2
For data set [11], the system named is Mus musculus. In words: Anti-inflammatory activity in po dosed C57BL/6 mouse assessed reduction in LPS-induced MCP-1 level in plasma preincubated with compound for 60 mins followed by LPS-induction and measured after 90 mins by ELISA analysis. Format: functional, organism-based. To be noted: dose 10-100 mg/kg, time 150.0 min. Summed up: as §2
Data set [12] concerns Mus musculus. In words: Anti-inflammatory activity in po dosed C57BL/6 mouse assessed reduction in LPS-induced KC-GRO level in plasma preincubated with compound for 60 mins followed by LPS-induction and measured after 90 mins by ELISA analysis. The note with it: dose 10-100 mg/kg, time 150.0 min. The data set is classed as functional, organism-based. A digest of the protocol: as §2

Data set [13] relates to Mus musculus. The data set can be described thus: Anti-inflammatory activity in po dosed C57BL/6 mouse assessed reduction in LPS-induced IL-6 level in plasma preincubated with compound for 60 mins followed by LPS-induction and measured after 90 mins by ELISA analysis. Format: functional, organism-based. To be noted: dose 10-100 mg/kg, time 150.0 min. Summed up: as §2
Data set [14] has as its system Mus musculus. In words: Anti-inflammatory activity in po dosed C57BL/6 mouse assessed reduction in LPS-induced IL-1beta level in brain preincubated with compound for 60 mins followed by LPS-induction and measured after 90 mins by ELISA analysis. Format: functional, organism-based. To be noted: dose 10-100 mg/kg, time 150.0 min. Summed up:
as §2

The subject of data set [15] is Mus musculus. The data set can be described thus: Anti-inflammatory activity in po dosed C57BL/6 mouse assessed reduction in LPS-induced TNFalpha level in brain preincubated with compound for 60 mins followed by LPS-induction and measured after 90 mins by ELISA analysis. The data set is classed as functional, organism-based. The note with it: dose 10-100 mg/kg, time 150.0 min. A digest of the protocol:
as §2

Data set [16] has as its system Mus musculus. In words: Anti-inflammatory activity in po dosed C57BL/6 mouse assessed reduction in LPS-induced MCP-1 level in brain preincubated with compound for 60 mins followed by LPS-induction and measured after 90 mins by ELISA analysis. Format: functional, organism-based. To be noted: dose 10-100 mg/kg, time 150.0 min. A digest of the protocol: as §2
Data set [17] relates to Mus musculus. The data set can be described thus: Anti-inflammatory activity in po dosed C57BL/6 mouse assessed reduction in LPS-induced KC-GRO level in brain preincubated with compound for 60 mins followed by LPS-induction and measured after 90 mins by ELISA analysis. The data set is classed as functional, organism-based. To be noted: dose 10-100 mg/kg, time 150.0 min. Summed up:
as §2

The subject of data set [18] is Mus musculus. In words: Anti-inflammatory activity in po dosed C57BL/6 mouse assessed reduction in LPS-induced IL-6 level in brain preincubated with compound for 60 mins followed by LPS-induction and measured after 90 mins by ELISA analysis. The note with it: dose 10-100 mg/kg, time 150.0 min. Format: functional, organism-based. Summed up:
as §2

Data set [19] relates to Mus musculus. The data set can be described thus: Anti-inflammatory activity in po dosed C57BL/6 mouse assessed increase in LPS-induced IL-10 level in plasma preincubated with compound for 60 mins followed by LPS-induction and measured after 90 mins by ELISA analysis. The note with it: dose 10-100 mg/kg, time 150.0 min.

In data set [1], `CC(C)Oc1cc2nn(C34COC(C)(C3)C4)cc2cc1C(=O)Nc1cccn([C@H]2C[C@H]2F)c1=O` yielded a logD of 2.74. In addition, the solubility kinetic at 24 h in data set [2] turned out to be 0.056 mg/mL (≈ 120 µM). In addition, the microsomal CLint in data set [3] was less than 5.3 µL/min/mg. Besides, the CLH in data set [4] is 3.8 µL/min/mg. Moreover, the figures for the free fraction (fraction unbound) in data set [5] and in data set [6] were 0.047 and 0.0232, respectively.

In the case of `CC(C)Oc1cc2nn(C34COC(C)(C3)C4)cc2cc1C(=O)Nc1cccn(C)c1=O`, in data set [1], the logD stood at 2.16. The solubility kinetic at 24 h in data set [2] was 0.058 mg/mL (≈ 137 µM). In addition, in data set [3], the microsomal CLint came to 7.07 µL/min/mg. The compound also had a CLH in data set [4] of 3.43 µL/min/mg. Also, the Kp uu in [7] came out at 1. In [8], this compound displayed a clearance of 0.672 L/h/kg. Also, the Activity result in [9], in data set [10], in [11], in data set [12], in data set [13] and in [14] was “Dose-Dependent Effect” each time. Also, the Activity result in data set [15], in [16], in [17], in [18] and in data set [19] was “Dose-Dependent Effect” each time.

For `CC(C)Oc1nc2nn(C34COC(C)(C3)C4)cc2cc1C(=O)Nc1cccn([C@@H]2C[C@@H]2F)c1=O`, the logD in data set [1] came out at 2.61. Besides, the solubility kinetic at 24 h in [2] stood at 0.0066 mg/mL (≈ 14.1 µM). Further, the microsomal CLint in data set [3] was less than 5.3 µL/min/mg. In data set [4], this compound displayed a CLH of 3.3 µL/min/mg. The fraction unbound in [5] came out at 0.083; in data set [6] it was 0.0127.

In [1], `CC(C)Oc1nc2nn(C34COC(C)(C3)C4)cc2cc1C(=O)Nc1cccn([C@H]2C[C@H]2F)c1=O` registered a log distribution coefficient (logD) of 2.54. Moreover, in data set [2], the solubility kinetic at 24 h is 0.025 mg/mL (≈ 53.5 µM). Besides, the microsomal CLint in data set [3] was less than 5.3 µL/min/mg. In data set [4], this compound yielded a CLH of 3 µL/min/mg. Moreover, the Kp uu in data set [7] was found to be 0.7. Besides, in data set [8], the clearance was determined as 2.58 L/h/kg. For the same compound, the fraction unbound in data set [5] was 0.0718; in data set [6] it was 0.0594.
